The structures appear in SMILES notation. The source made the active and inactive calls.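 How the source made its calls, unless noted: active means growth inhibition above a set limit, 3 SD over mean compound inhibition, in both replicates (cut at about 43% in these data); inconclusive means above the limit in only one replicate; inactive means at or below the limit in both replicates.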

The nature of one test: Restrictive medium S. cerevisiae growth inhibition, OD615, pilot screen of yeast lifespan reduction project, restrictive growth control (AID 706).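 Further: modified DeaD lifespan yeast strain shifted to restrictive glucose medium.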 The following applies: OD615, 48 h, at 10 µM, hits give high values. In a few lines: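 Buffer or medium: restrictive glucose medium (CSMM-D); test system: modified S. cerevisiae; doses: single dose of 10 µM compound final, 0.25% DMSO; schedule: 48 h compound exposure at 30 °C; detection: absorbance (optical density) measured at 615 nm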
On to `O=C(Cn1cc2c(n1)CCCCC2)N1CCc2ccccc21`, for which the growth inhibition was -4.38% (inactive).
Same read-out and setting: with `CC(C)c1nccn1S(=O)(=O)c1cc(Cl)ccc1Cl` the figure was -1% (inactive).
Consider `CC(=O)Nc1cccc(NC(=O)CSc2nn3c(=O)c(C)nnc3s2)c1`, for which the growth inhibition is -16% (inactive).
For the compound `CCOc1ccc2nc(Nc3nc4c(c(=O)[nH]3)CCC4)nc(C)c2c1`, the growth inhibition was 9.05% (inactive).
In the case of `C(=N\c1c(-c2ccccc2)nc2n1CCS2)/c1ccccc1`, the growth inhibition was 40.4% (inactive).
Still for that read-out and setting: with `CCN(CC)S(=O)(=O)c1ccc2oc(C(=O)N3CCOCC3)c(C)c2c1` the figure was -17.5% (inactive); with `CCOC(=O)C1CCN(Cc2ccc(OC)c(C)c2OC)CC1`, 2.96% (inactive).
Same read-out and setting: next, `Cc1cc(N)n2nc(-c3ccccc3)cc2n1`: -13.9% (inactive); `Cc1nnc(SCC(=O)Nc2sc3c(c2C#N)CCCC3)[nH]c1=O`: 10.9% (inactive).
Same read-out and setting: with `Cc1cc(NC(=O)COc2cccc(C)c2C)no1` the figure was 6.53% (inactive); with `Cc1cc(C)c(NC(=O)CSc2nc3c(c(=O)n2C)SC(C)C3)c(C)c1` (stereo not given), -17.5% (inactive); with `CC(=O)c1ccc(OCC(O)CN2CCN(CCO)CC2)cc1` (stereo not given), 4.8% (inactive).
As to `CCn1cc(C(=O)NCC2CCCO2)c(=O)c2cc(S(=O)(=O)N(C)C)ccc21` (stereo not given), the growth inhibition is 1.3% (inactive).
Same read-out and setting: with `C=CCSc1nc(N)c2c(C)c(C)sc2n1` the figure was -14% (inactive).
On the same count and under the same terms, with `CC1CCCN(C(=O)c2cc3c(-c4ccc(Cl)cc4)nn(C)c3s2)C1` (stereo not given) the figure was -3.9% (inactive); with `COc1cccc2cc(C(=O)OC3CCN(C)CC3)c(=O)oc12`, -8.68% (inactive); with `COC(=O)c1cn(C(=O)c2ccc(Br)o2)c2ccccc12`, 0.5% (inactive).
The same measure, in the same setting: with `COc1cc(NC(=O)C2C3C=CC(C3)C2C(=O)O)c(OC)cc1Cl` (stereo not given) the figure was -20.4% (inactive); with `COc1ccc(C2CC(c3ccc(C)cc3)Nc3ncnn32)cc1` (stereo not given), 20% (inactive); with `CCc1ccc(C2CC(c3cccc(OC)c3)n3nc(N)nc3N2)cc1` (stereo not given), 12% (inactive).
`COc1ccc(NS(=O)(=O)c2coc(C(N)=O)c2)cc1Cl`: the growth inhibition was -10.9% (inactive).
The same measure, in the same setting: with `O=C1c2ccccc2S(=O)(=O)N1CC(O)Cn1c2ccccc2c2ccccc21` (stereo not given) the figure was 9.13% (inactive); with `O=C(Nc1nnc(-c2ccc(Cl)cc2)o1)C1CCCCC1`, 8.62% (inactive).
As to `O=C1c2ccccc2C(Nc2ccc(F)cc2F)N1CCN1CCOCC1` (stereo not given), the growth inhibition is -1.68% (inactive).
Regarding `CCOc1ccc(N(CC(=O)NC2CCCCC2)S(=O)(=O)c2c(C)noc2C)cc1`, the growth inhibition was 0.415% (inactive).
On to `Cc1ccc2oc(=O)c3cnn(CC(=O)N4CCCc5ccccc54)c3c2c1`, for which the growth inhibition was -5.59% (inactive).
Same read-out and setting: with `O=C(Nn1cnnc1)C1Cc2ccccc2CN1S(=O)(=O)c1ccc(F)cc1` (stereo not given) the figure was 5.43% (inactive); with `Cc1cc(C)cc(N(CC(=O)NC2CCC(C)CC2)S(=O)(=O)c2c(C)noc2C)c1` (stereo not given), -18.5% (inactive); with `Cc1nc2ccccn2c1/C(O)=C1\C(=O)C(=O)N(CCCN(C)C)C1c1ccc(F)cc1` (stereo not given), -14% (inactive).
The same measure, in the same setting: with `CC(=O)N(C(C)=O)c1ncc2c([nH]c3ccccc32)c1C#N` the figure was -11.2% (inactive).
`CC(C)c1ccc(C(O)c2cnc(C(C)C)n2C)cc1` (stereo not given): the growth inhibition is -0.345% (inactive).
In the case of `COCCn1cc(C(=O)c2ccccc2OCC(=O)Nc2cc(C)on2)cc(C#N)c1=O`, the growth inhibition is -14% (inactive).
For the compound `O=C(NC(=O)c1cccc(F)c1)OC[C@@H]1CCCN2CCCC[C@H]12`, the growth inhibition is -9.63% (inactive).
In the case of `CCN1CCN(C(=O)Cn2ncc3ccsc3c2=O)CC1`, the growth inhibition was 2.34% (inactive).
The same measure, in the same setting: next, `CCCC(=O)Nc1cc(C)c2c(=O)oc3ccccc3c2n1`: 3.23% (inactive).
Same read-out and setting: with `Cc1cc(C)c(C#N)c(SCC(=O)Nc2ccc(S(=O)(=O)Nc3onc(C)c3C)cc2)n1` the figure was 7.54% (inactive); with `CC1=C(C(N)=O)C(c2ccncc2)n2nc(-c3ccccc3Cl)nc2N1` (stereo not given), 6.52% (inactive); with `O=C(C1CCCN1S(=O)(=O)c1cccc2cccnc12)N1CCn2c1nc1ccccc12` (stereo not given), 4.54% (inactive).
The same measure, in the same setting: next, `Cc1ccc(C(=O)CC2(O)C(=O)N(C)c3ccc(Br)cc32)c(C)c1` (stereo not given): 9.8% (inactive).
As for `COc1ccc(OCCSc2nc3ccccc3n2CC(=O)O)cc1`, the growth inhibition is -5.21% (inactive).

A further test is described as follows: viability gain of MRP-1-high H69AR cells under doxorubicin, pilot screen, MRP-1 activator project, CellTiter-Glo, duplicate (AID 807;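 active means viability increase at or above a cutoff of the median across tested compounds plus 3 SD, cut at about 8.5% in these data, passing the limit was not always enough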;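 further: compound pretreatment 18-22 h then 72 h combined with doxorubicin; 0% = doxorubicin alone and 100% = vehicle without doxorubicin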). The following applies: H69AR viability with doxorubicin, CellTiter-Glo luminescence; at 10 µM; hits give high values. (In ATP-based viability assays light output follows the ATP content of the culture.)
Take `O=C(Cn1cc2c(n1)CCCCC2)N1CCc2ccccc21`: the viability increase is -2.66% (inactive).
Same read-out and setting: with `CC(C)c1nccn1S(=O)(=O)c1cc(Cl)ccc1Cl` the figure was 0% (inactive); with `CC(=O)Nc1cccc(NC(=O)CSc2nn3c(=O)c(C)nnc3s2)c1`, 0.35% (inactive); with `CCOc1ccc2nc(Nc3nc4c(c(=O)[nH]3)CCC4)nc(C)c2c1`, 0.54% (inactive).
Still for that read-out and setting: next, `C(=N\c1c(-c2ccccc2)nc2n1CCS2)/c1ccccc1`: -4.2% (inactive); `CCN(CC)S(=O)(=O)c1ccc2oc(C(=O)N3CCOCC3)c(C)c2c1`: 0.12% (inactive); `CCOC(=O)C1CCN(Cc2ccc(OC)c(C)c2OC)CC1`: -4.57% (inactive).
Same read-out and setting: with `Cc1cc(N)n2nc(-c3ccccc3)cc2n1` the figure was -3.46% (inactive); with `Cc1nnc(SCC(=O)Nc2sc3c(c2C#N)CCCC3)[nH]c1=O`, -2.28% (inactive).
As to `Cc1cc(NC(=O)COc2cccc(C)c2C)no1`, the viability increase was 3.52% (inactive).
The same measure, in the same setting: with `Cc1cc(C)c(NC(=O)CSc2nc3c(c(=O)n2C)SC(C)C3)c(C)c1` (stereo not given) the figure was -0.13% (inactive); with `CC(=O)c1ccc(OCC(O)CN2CCN(CCO)CC2)cc1` (stereo not given), 1.18% (inactive).
Same read-out and setting: with `CCn1cc(C(=O)NCC2CCCO2)c(=O)c2cc(S(=O)(=O)N(C)C)ccc21` (stereo not given) the figure was -0.77% (inactive).
Same read-out and setting: with `C=CCSc1nc(N)c2c(C)c(C)sc2n1` the figure was -3.58% (inactive); with `CC1CCCN(C(=O)c2cc3c(-c4ccc(Cl)cc4)nn(C)c3s2)C1` (stereo not given), -2.82% (inactive).
For the compound `COc1cccc2cc(C(=O)OC3CCN(C)CC3)c(=O)oc12`, the viability increase is -3.68% (inactive).
Same read-out and setting: with `COC(=O)c1cn(C(=O)c2ccc(Br)o2)c2ccccc12` the figure was 0.03% (inactive); with `COc1cc(NC(=O)C2C3C=CC(C3)C2C(=O)O)c(OC)cc1Cl` (stereo not given), -1.99% (inactive).
Consider `COc1ccc(C2CC(c3ccc(C)cc3)Nc3ncnn32)cc1` (stereo not given), for which the viability increase is -0.88% (inactive).
Still for that read-out and setting: next, `CCc1ccc(C2CC(c3cccc(OC)c3)n3nc(N)nc3N2)cc1` (stereo not given): 2.74% (inactive); `COc1ccc(NS(=O)(=O)c2coc(C(N)=O)c2)cc1Cl`: -0.71% (inactive).
On the same count and under the same terms, with `O=C1c2ccccc2S(=O)(=O)N1CC(O)Cn1c2ccccc2c2ccccc21` (stereo not given) the figure was -1.19% (inactive).
Same read-out and setting: with `O=C(Nc1nnc(-c2ccc(Cl)cc2)o1)C1CCCCC1` the figure was -1.38% (inactive); with `O=C1c2ccccc2C(Nc2ccc(F)cc2F)N1CCN1CCOCC1` (stereo not given), -1.58% (inactive).
Turning to `CCOc1ccc(N(CC(=O)NC2CCCCC2)S(=O)(=O)c2c(C)noc2C)cc1`, the viability increase is -1.54% (inactive).
`Cc1ccc2oc(=O)c3cnn(CC(=O)N4CCCc5ccccc54)c3c2c1`: the viability increase is -3.17% (inactive).
For the compound `O=C(Nn1cnnc1)C1Cc2ccccc2CN1S(=O)(=O)c1ccc(F)cc1` (stereo not given), the viability increase was 0.15% (inactive).
The same measure, in the same setting: with `Cc1cc(C)cc(N(CC(=O)NC2CCC(C)CC2)S(=O)(=O)c2c(C)noc2C)c1` (stereo not given) the figure was -1.82% (inactive); with `Cc1nc2ccccn2c1/C(O)=C1\C(=O)C(=O)N(CCCN(C)C)C1c1ccc(F)cc1` (stereo not given), -2.7% (inactive); with `CC(=O)N(C(C)=O)c1ncc2c([nH]c3ccccc32)c1C#N`, -7.26% (inactive).
Still for that read-out and setting: next, `CC(C)c1ccc(C(O)c2cnc(C(C)C)n2C)cc1` (stereo not given): 0.64% (inactive); `COCCn1cc(C(=O)c2ccccc2OCC(=O)Nc2cc(C)on2)cc(C#N)c1=O`: -0.5% (inactive); `O=C(NC(=O)c1cccc(F)c1)OC[C@@H]1CCCN2CCCC[C@H]12`: -0.15% (inactive).
On to `CCN1CCN(C(=O)Cn2ncc3ccsc3c2=O)CC1`, for which the viability increase is 1.63% (inactive).
As to `CCCC(=O)Nc1cc(C)c2c(=O)oc3ccccc3c2n1`, the viability increase was -4.74% (inactive).
The same measure, in the same setting: with `Cc1cc(C)c(C#N)c(SCC(=O)Nc2ccc(S(=O)(=O)Nc3onc(C)c3C)cc2)n1` the figure was -0.72% (inactive).
On the same count and under the same terms, with `CC1=C(C(N)=O)C(c2ccncc2)n2nc(-c3ccccc3Cl)nc2N1` (stereo not given) the figure was -0.22% (inactive); with `O=C(C1CCCN1S(=O)(=O)c1cccc2cccnc12)N1CCn2c1nc1ccccc12` (stereo not given), 0.79% (inactive); with `Cc1ccc(C(=O)CC2(O)C(=O)N(C)c3ccc(Br)cc32)c(C)c1` (stereo not given), -4.61% (inactive).
Same read-out and setting: with `COc1ccc(OCCSc2nc3ccccc3n2CC(=O)O)cc1` the figure was -0.98% (inactive).

These data come from PubChem BioAssay.
